Bioassay records: PubChem BioAssay, several laboratories
COUP-TFII inh: inhibitors of human COUP-TFII (NR2F2). HEK293T NGFI-A luciferase reporter, luminescence. inhibition, % at 8.6 µM. actives 0.7% (n = 370,000);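 active = inhibition above a per-plate cutoff, mean inhibition of test wells between control levels plus 3 SD, cut at about 38% in these data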;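 also: cells cotransfected with COUP-TFII expression vector driving the NGFI-A reporter; 0% = median of COUP-TF2 test wells and 100% = reporter-only cells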
CHT allo act: allosteric activators of human choline transporter CHT | Q9GZV3 | CHT-expressing cells, membrane potential dye, choline EC20; active compounds read high; LV-AA mutant CHT in HEK293 cells | B-score at 10 µM | actives 0.49% (n = 310,000);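 active = initial fluorescence not abnormally high and integrated response B-score, plate-corrected, over 3 SD above library mean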
CHT inh: inhibits the human high affinity choline transporter; Q9GZV3; CHT-expressing cells, membrane potential dye, choline response; active compounds read low; B-score at 10 µM; actives 0.86% (n = 310,000);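 active = B-score over 3 SD under the library average, and starting fluorescence ratio not unusually high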;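 also: choline stimulus applied at its EC90 after an EC20 pre-addition; B-score computed on integrated fluorescence ratio after choline addition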
GalR3 antag: human GalR3 antagonism; inhibition, % at 3 µM; actives 0.44% (n = 360,000); O60755; HEK293 GalR3-CNG cAMP membrane potential fluorescence; galR3 body fused to GalR1 C-terminus;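 active = inhibition above the screen-wide average plus 3 SD, cut at about 13% in these data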;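 also: forskolin and galanin both at EC90 stimulate the cells; cAMP rise reported by CNG channel membrane potential dye signal; 0% = forskolin plus galanin with DMSO and 100% = forskolin alone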
Target sequence (O60755 1-299 limits assumed): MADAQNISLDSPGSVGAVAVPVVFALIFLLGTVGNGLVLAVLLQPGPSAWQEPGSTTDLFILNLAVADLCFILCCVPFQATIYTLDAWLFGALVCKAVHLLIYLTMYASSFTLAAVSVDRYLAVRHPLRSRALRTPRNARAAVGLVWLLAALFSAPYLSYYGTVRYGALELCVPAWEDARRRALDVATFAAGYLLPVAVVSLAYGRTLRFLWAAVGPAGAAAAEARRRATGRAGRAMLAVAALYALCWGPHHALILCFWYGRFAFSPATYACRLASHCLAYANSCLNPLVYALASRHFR
NR2E3 ag-1: activates human photoreceptor nuclear receptor NR2E3 | Q9Y5X4 | AID 2300 | GST-NR2E3/biotin-RetCOR TR-FRET, 1536-well | actives 0.12% (n = 320,000) | inhibition of corepressor binding, % at 4.78 µM;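 active = percent inhibition above the cutoff of mean plus 3 SD of all tested compounds, set per screening campaign, cut at about 20% in these data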;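 also: 0% = DMSO wells and 100% = biotin wells as full block of FRET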
Target sequence (Q9Y5X4 whole entry, looked up): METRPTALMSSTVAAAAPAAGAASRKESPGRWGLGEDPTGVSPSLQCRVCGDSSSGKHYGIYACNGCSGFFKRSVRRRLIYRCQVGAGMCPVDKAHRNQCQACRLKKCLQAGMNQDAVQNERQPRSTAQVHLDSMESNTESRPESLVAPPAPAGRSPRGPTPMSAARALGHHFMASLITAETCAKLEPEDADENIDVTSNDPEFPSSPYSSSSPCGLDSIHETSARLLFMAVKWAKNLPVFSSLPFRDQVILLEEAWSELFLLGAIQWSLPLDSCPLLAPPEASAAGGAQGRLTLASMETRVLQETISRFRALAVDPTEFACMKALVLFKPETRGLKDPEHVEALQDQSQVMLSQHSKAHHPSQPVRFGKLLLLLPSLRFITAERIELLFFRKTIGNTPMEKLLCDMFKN
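Format: 1536-well format; test system: GST-NR2E3 and biotin-RetCOR proteins; read-out basis: percent inhibition of TR-FRET ratio; timing: 5 h incubation at 4 °C; detection: time-resolved FRET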
NR2E3 ag-2: agonists of human NR2E3 nuclear receptor | Q9Y5X4 | actives 0.35% (n = 360,000) | CHO-S Gal4-NCOR/VP16-NR2E3 two-hybrid, luciferase | AID 602229 | inhibition of corepressor binding, % at 3.98 µM;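 active = inhibition above the mean of all tested compounds plus 3 SD, cut at about 70% in these data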;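 also: 0% = DMSO with NR2E3 transfected cells and 100% = cells lacking NR2E3 construct; higher means lower luciferase signal from less NR2E3 corepressor binding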
CHT inh conf: human CHT inhibition, confirmatory screen | shares compounds with CHT inh | CHT-expressing cells, choline membrane potential dye; LV-to-AA substituted CHT, HEK293 cells | CHT activity remaining % of control (active compounds read low), % at 10 µM | actives 70% (n = 2,400);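 active = choline transporter activity left, mean of duplicates at 10 µM, below buffer-only control mean minus 3 SD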;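 also: depolarization triggered by choline at its EC90 following an EC20 pre-addition; 0% = hemicholinium-3 full block and 100% = buffer-only control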
HEK293 CHT ctr: CHT inhibitor counter-screen hit in parental HEK293 cells. membrane potential dye, choline response; active = decrease or increase beyond buffer ±3SD. shares compounds with CHT inh. actives 4% (n = 2,400). membrane potential ratio readout (active if shifted either direction beyond buffer ±3SD; no single direction) at 10 µM;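 also: parental cells lack the transporter so any hit is non-specific; ratio is peak minus trough fluorescence over baseline after EC90 choline challenge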
GalR3 conf: confirmation of human galanin receptor 3 antagonists; shares compounds with GalR3 antag; HEK293 GalR3 CNG cAMP biosensor, membrane potential fluorescence; galR3 fused to GalR1 carboxy tail; challenged with forskolin and galanin at EC90; inhibition, % at 3 µM; actives 59% (n = 1,600); AID 652245;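 active = inhibition above the primary screen's cutoff, the mean inhibition of all screened compounds plus 3 SD, cut at about 13% in these data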;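 also: 0% = forskolin plus galanin and 100% = forskolin alone with DMSO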
HEK-CNG parental: counter-screen for GalR3 antagonists: nonspecific agonists in parental HEK-CNG cells | actives 10% (n = 1,600) | AID 652268 | activation, % at 3 µM | HEK293-CNG parental cells, cAMP membrane potential fluorescence; normalised: DMSO wells 0%, forskolin wells 100% | shares compounds with GalR3 antag; in the data active = activation above about 1.3%
Gal4-VP16 ctr: VP16 inhibition counter-screen for COUP-TFII; actives 25% (n = 2,500); AID 687007; inhibition, % at 8.5 µM; HEK293 Gal4-VP16 luciferase reporter, luminescence; shares compounds with COUP-TFII inh; in the data active = inhibition above about 13%
NR2F2 inh conf: confirmation of human COUP-TFII (NR2F2) inhibitors. shares compounds with COUP-TFII inh. HEK293 NGFI-A luciferase reporter, luminescence. inhibition, % at 8.5 µM. actives 45% (n = 2,500). AID 687008;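 active = mean inhibition over three repeats above a set limit taken from the earlier primary screen, cut at about 38% in these data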;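 also: 100% = cells given the luciferase reporter alone without the COUP-TF2 vector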
* = called active by the depositor; i = inactive; nt = no result shown. Rows were chosen to be rich in hits. Some 2.3% of all compounds tested hit in one or more screens of this group.

SMILES	COUP-TFII inh	CHT allo act	CHT inh	GalR3 antag	NR2E3 ag-1	NR2E3 ag-2	CHT inh conf	HEK293 CHT ctr	GalR3 conf	HEK-CNG parental	others
N#Cc1ccc(-c2nc3ccc(Br)cc3c(=O)n2O)cc1	-4	i	i	-4	4	-11	nt	nt	nt	nt
CC(C)n1cnc2c(N(C)c3cccc(Cl)c3)nc(N(CCO)CCO)nc21	-40	i	-6.6*	nt	-5	-1	52%*	i	10	0
CC(C)(C)c1ccc(C(=O)Nc2ccc(Oc3cccnc3)nc2)cc1	64*	i	-5.2*	111*	0	-13	i	i	114*	0	Gal4-VP16 ctr=-8;NR2F2 inh conf=61*
N#Cc1c(N)nc(SCc2ccccn2)c(C#N)c1-c1cccs1	-24	i	-7.3*	75*	-2	28	49%*	i	49*	2.5*
O=C(CSc1nnc(-c2cccs2)n1Cc1ccco1)Nc1ccc(OCc2ccccc2)cc1	1	nt	nt	nt	nt	nt	nt	nt	nt	nt
OC(c1ccccc1)(c1ccccc1)C1CCN(CCCOc2ccc(Br)cc2)CC1	-2	nt	nt	nt	nt	nt	nt	nt	nt	nt
Cc1oc(-c2ccccc2)cc1C(=O)Nc1cccc(/C=C\C(=O)O)c1	-2	i	-8.9*	71*	0	-44	61%*	i	91*	0
COC(=O)C(C)Sc1nc2c(c(=O)[nH]c(=O)n2C)n1CCC(C)C (stereo not given)	-21	i	-5.1*	55*	-1	-8	40%*	i	13*	1
Cc1ccc(-c2csc(Nc3ccc(C(=O)O)cc3)[n+]2Cc2ccccc2)cc1	-3	i	i	1	5	1	nt	nt	nt	nt
Cc1ccc(-c2nc(C3CCCN(S(=O)(=O)c4cccs4)C3)no2)cc1 (stereo not given)	-8	nt	nt	nt	nt	nt	nt	nt	nt	nt
CS(=O)(=O)NNC(=O)C1Cc2c(ccc3ccccc23)O1 (stereo not given)	-9	i	i	-9	-4	-13	nt	nt	nt	nt
CCCC1CCC2(CC1)CCC2OC(=O)Nc1ccc(C)cc1 (stereo not given)	-16	nt	nt	nt	nt	nt	nt	nt	nt	nt
COc1cc2c(cc1OC)-c1cc(N3CCCc4ccccc43)nc(=O)n1CC2	-29	i	-6.3*	47*	5	-9	70%*	i	60*	1
CC(C)(C)OC(=O)NCCCCCc1nnc(SCC(=O)Nc2cccc(Cl)c2)o1	26	i	-5.6*	17*	4	-3	i	i	77*	-1
CC1=C2NC(N)=[N+](Cc3ccc4c(c3)OCO4)CC2n2c(=O)n(-c3ccccc3)c(=O)n2C1 (stereo not given)	-26	nt	nt	nt	nt	nt	nt	nt	nt	nt
C/C(=N\NC(=O)c1ccc(C(=O)N/N=C(\C)c2ccco2)o1)c1ccco1	-16	i	i	2	-3	4	nt	nt	nt	nt
O=C(c1ccncc1)N1CC[C@H]2[C@H](CCCN2Cc2cc(F)cc(F)c2)C1	-3	nt	nt	nt	nt	nt	nt	nt	nt	nt
C=CCNc1nc(-c2c(C)nc3sccn23)cs1	-7	i	i	-6	-3	-10	nt	nt	nt	nt
CC(/C=C1\SC(=O)N(CCCC(=O)O)C1=O)=C\c1ccccc1	92*	i	-5*	-2	3	18	64%*	i	nt	nt	Gal4-VP16 ctr=92*;NR2F2 inh conf=100*
CN1CCN(c2ccc([N+](=O)[O-])cc2C(=O)N2CCCCC2)CC1	0	i	i	-3	0	-14	nt	nt	nt	nt
CC(C)N1CCCCC(NC(=O)c2c(F)cccc2F)C1=O (stereo not given)	9	nt	nt	nt	nt	nt	nt	nt	nt	nt
COc1ccc(C2=Nn3c(nnc3-c3ccccc3OC)SC2)cc1OC	-117	i	-6.9*	38*	-2	32	48%*	i	46*	1.5*
CCOC(=O)CC[C@H]1CC[C@]2(CCCN(Cc3ccccc3)C2)O1	-15	nt	nt	nt	nt	nt	nt	nt	nt	nt
COc1cc2c(cc1OC)-c1cc(NC3CCCCCC3)nc(=O)n1CC2	-27	i	-5.1*	52*	0	14	23%*	i	58*	1
OCC1OC(n2cnc3c(NC4CCCCC4)ncnc32)C(O)C1O (stereo not given)	-51	i	-5.5*	36*	0	-7	41%*	i	49*	0
SMILES	COUP-TFII inh	CHT allo act	CHT inh	GalR3 antag	NR2E3 ag-1	NR2E3 ag-2	CHT inh conf	HEK293 CHT ctr	GalR3 conf	HEK-CNG parental	others
Cc1ccccc1C(=O)N1CCC(C(=O)Nc2cccc(S(=O)(=O)N3CCCCC3)c2)CC1	34	nt	nt	-3	-3	10	nt	nt	nt	nt
CC(=O)c1cc(-c2ccccc2)n(CC(=O)NCc2ccc(Cl)cc2)c1C	28	nt	nt	nt	nt	nt	nt	nt	nt	nt
Cc1ccc2nc(-c3ccc(NC(=O)CSc4nnc(-c5cc(-c6ccc(F)cc6)n[nH]5)n4N)cc3)sc2c1	-26	nt	nt	nt	nt	nt	nt	nt	nt	nt
COc1cccc(/C=C2\SC(=S)N(NC(=O)c3ccncc3)C2=O)c1	-1	i	-8.7*	14*	4	-10	5.2%*	i	0	0
CCOC(=O)c1ccc(NC(=O)c2ccc(C)c(S(=O)(=O)N3CCOCC3)c2)cc1	81*	i	-5.5*	98*	1	27	68%*	i	107*	0	Gal4-VP16 ctr=6;NR2F2 inh conf=82*
CCc1nc(NCc2ccccn2)c2oc3ccccc3c2n1	39*	i	i	-5	2	39	56%*	i	nt	nt	Gal4-VP16 ctr=-14;NR2F2 inh conf=15
